We go through three compounds from PMC7127609 (Cancer Letters, 2002).

Assay [1] deals with K562 cells. The assay is described as follows: Cell growth assay. Format: cell-based, human. Conditions: for IC50: Homo sapiens, K562, read-out: IC50p (50% inhibition of cell proliferation); for % of inhibition of cell proliferation: 4th day.
Assay [2] relates to U937 cells. The assay is described as follows: Cell growth assay. The assay is classed as cell-based, human. Particulars: for IC50: Homo sapiens, U-937, read-out: IC50p (50% inhibition of cell proliferation). In short, it runs like this: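 U937 cells seeded at 5×10^4 cells/ml in RPMI 1640 with 10% FBS and 2 mM glutamine, then grown with graded test compound levels at 37 °C, 5% CO2. Hemocytometer counts on days 3–5, trypan blue viability. IC50p taken from a day-3 inhibition-versus-concentration plot. Efflux arm: MRP inhibitor at 10 μM added with test compound (145 or 13 μM final), counted day 4, two quadruplicate experiments, paired t-test.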

The target in assay [3] is leucine aminopeptidase. Particulars: cited from earlier work.
The test system of assay [4] is U937 cells. Conditions: cited from earlier work.

Like-named read-outs stand apart in the source and are kept apart here.

In the case of `CCCCC[C@H](CC(=O)NO)C(=O)N[C@H](C(=O)N1CCC[C@H]1CO)C(C)C` [Actinonin], the values for the IC50 in assay [1] and in assay [2] were 19 µM and 11 µM, respectively. In assay [1] (K562, 580 μM bestatin or 26 μM actinonin + verapamil (30 μM)), the “% of inhibition of cell proliferation” value stood at 78.0±6.6%.
For the compound `COc1ccc(CCN(C)CCCC(C#N)(c2ccc(OC)c(OC)c2)C(C)C)cc1OC` (centres unmarked) [Verapamil, verapamil], in assay [2] (U937, 10 μM), the “antiproliferative effect on U937 cells” value was “exhibits an antiproliferative effect”.
One may read the Ki as the equilibrium dissociation constant of an inhibitor or competing ligand from its target. Consider `CC(C)C[C@H](NC(=O)[C@@H](O)[C@H](N)Cc1ccccc1)C(=O)O` [Bestatin], for which the IC50 was 466 µM in assay [1]; 108 µM in assay [2]; 58 µM in assay [4] (read-out: IC50p, ref 3); around 150 µM in assay [4] (read-out: IC50p, ref 6, 12); 8 µM in assay [4] (read-out: IC50p, ref 11). The “% of inhibition of cell proliferation” value in assay [1] (K562, 580 μM bestatin or 26 μM actinonin + MK-571 (10 μM)) was 66.0±3.7%; in assay [1] (K562, 580 μM bestatin or 26 μM actinonin + MK-571 (30 μM)), 73.6±3.4%; in assay [2] (U937, 145 μM bestatin or 13 μM actinonin + MK-571 (10 μM), 4th day), 87.4±4.1%. For the same compound, the “change of IC50p with time of incubation” value in assay [1] (K562, 3rd, 4th and 5th days, Fig. 1) is given as “increased significantly”. Further, in assay [3], the Ki was 0.02 µM.
